Laboratory results as given in ChEMBL document CHEMBL1129991, “Inhibition of uridine phosphorylase. Synthesis and structure-activity relationships of aryl-substituted 1-((2-hydroxyethoxy)methyl)-5-(3-phenoxybenzyl)uracil” (J Med Chem, 1997).

Assay: Tested for inhibition of Uridine Phosphorylase (UrdPase) in murine liver
Summary of the method: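 Mouse liver enzyme in a radiochemical assay: [2-¹⁴C]uridine (170 µM, 7.1 µCi/µmol) converted to [2-¹⁴C]uracil in 20 mM potassium phosphate pH 8.0, 1 mM EDTA, 1 mM dithiothreitol, with or without inhibitor. Incubated 30 min at 37 °C, stopped by heating 1 min at 100 °C. Uridine and uracil separated by TLC. Enzyme amount set to give 10% conversion uninhibited.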

Structure (SMILES) | IC50
O=c1[nH]c(=O)n(COCCO)cc1Cc1cccc(Oc2cccc(F)c2)c1 | 14 nM
O=c1[nH]c(=O)n(COC(CO)CO)cc1Cc1cccc(Oc2cccc(Cl)c2)c1 | 1.4 nM
O=c1[nH]c(=O)n(COC(CO)CO)cc1Cc1cccc(Oc2cccc(F)c2)c1 | 8.2 nM
O=c1[nH]c(=O)n(COC(CO)CO)cc1Cc1cccc(Oc2ccccc2)c1 | 10 nM
O=c1[nH]c(=O)n(COC(CO)CO)cc1Cc1cccc(Oc2ccc(F)cc2)c1 | 22 nM
COc1cccc(Oc2cccc(Cc3cn(COCCO)c(=O)[nH]c3=O)c2)c1 | 31 nM
O=c1[nH]c(=O)n(COCCO)cc1Cc1cccc(Oc2ccc(Cl)cc2)c1 | 84 nM
COc1ccc(Oc2cccc(Cc3cn(COCCO)c(=O)[nH]c3=O)c2)cc1 | 210 nM
O=c1[nH]c(=O)n(COCCO)cc1Cc1cccc(Oc2ccc(F)cc2)c1 | 98 nM
Cc1cccc(Oc2cccc(Cc3cn(COCCO)c(=O)[nH]c3=O)c2)c1 | 13 nM
O=c1[nH]c(=O)n(COCCO)cc1Cc1cccc(Oc2cccc(C(F)(F)F)c2)c1 | 32 nM
O=c1[nH]c(=O)n(COCCO)cc1Cc1cccc(Oc2cccc(Cl)c2)c1 | 15 nM
N#Cc1cccc(Oc2cccc(Cc3cn(COCCO)c(=O)[nH]c3=O)c2)c1 | 5.9 nM
O=c1[nH]c(=O)n(COCCO)cc1Cc1cccc(Oc2ccccc2)c1 | 14 nM
